Screening data (PubChem)
PERK inhibitor: block of dimerizer-induced PERK translation repression, primary screen, PERK inhibitor project, CHO PERK-DD cells, SEAP luminescence, HTS | Eukaryotic translation initiation factor 2-alpha kinase 3 (Homo sapiens), Q9NZJ5 | CHO PERK-DD fusion, SEAP luminescence translation reporter | inhibition, % at 5.6 µM | 220,000 tested, 0.17% active;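 active means inhibition above the mean inhibition of all tested compounds plus 3 SD, set separately per screening campaign, cut at about 2.9% in these data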;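 further: PERK kinase domain activated by AP20187 dimerizer at 100 nM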
STAT3 activator: IL-6 driven STAT3 reporter potentiators, primary screen, U3A cells, luciferase, luminescence, MLSCN library; 190,000 tested, 0.91% active; activation (% of control), % at 5.6 µM; AID 871, 2007; IL-6 STAT3-luciferase reporter; 100% = signal with IL-6 EC80 alone;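 active means activation above the screen-wide mean of compound activation plus 3 SD, cut at about 130% in these data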
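system = STAT3-luciferase reporter U3A cells | reagent = IL-6 stimulus at 33 ng/mL final | timing = 1 h compound pre-exposure, 6 h IL-6 stimulation, 37 °C | measured by = luminescence | evaluation = % activation versus median of IL-6-stimulated wells | control set = IL-6-only wells as 100% reference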
Hsp70 act: Hsp70 transcriptional activators, primary screen, cell-based, HeLa, Hsp70 promoter luciferase, luminescence, 10 µM | HeLa Hsp70 promoter luciferase reporter; scaled: vehicle 0, proteasome-inhibitor control 100% | activation, % at 10 µM | AID 1203, 2008 | 200,000 tested, 0.04% active;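 active means activation above the mean across all tested compounds plus 3 SD, cutoff set per campaign, cut at about 5.5% in these data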
HSF1 inhib: HSF1 inhibitors in luciferase reporter cells, primary screen, cell-based, NIH3T3, luminescence; 300,000 tested, 0.77% active; NIH3T3-HGL HSE-luciferase, MG132-induced, luminescence 8 h; active compounds read low; activity change, negative = inhibition, % at 7.5 µM (by protocol); AID 2098, 2009;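 active means more than half of replicate wells show activity change below -50%, luminescence cut by over half; inconclusive means some wells, but at most half, below -50%; inactive means no replicate well below -50%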;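 further: luciferase reports HSF-1 transcriptional activity via heat shock element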
PolyA inhibitor: polyadenylation inhibitors in yeast reporter cells, primary screen, luminescence, S. cerevisiae. S. cerevisiae SKY197-pL101 polyadenylation reporter, beta-gal luminescence; efflux-impaired pdr1/pdr3 knockout yeast; score 100 = 6 SD above DMSO. 300,000 tested, 0.02% active. activity score, % at 12 µM. AID 1875, 2009;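 active means lowest replicate activity score at least 50, where 100 means six control SD above control mean; inconclusive means lowest score under 50 but half or more replicates reach 50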;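 further: yeast exposed to compound for 9 h at 30 °C; higher score means more reporter readthrough which indicates perturbed polyadenylation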
AHR act: AHR activators, primary screen, cell-based, luminescence, luciferase reporter, human. Aryl hydrocarbon receptor (Homo sapiens), P35869. AHR-responsive luciferase reporter cells. activation, % at 5 µM. 320,000 tested, 2.5% active; in the data active means activation above about 47%
A number is an active result. In the library only some 3.6% were active in any assay of this set; here they are far more common.

Screening Cc1ccc(Nc2nc(-c3ccccc3)cs2)nc1 returned HSF1 inhib inactive and PolyA inhibitor inactive.
Cc1c(NCc2ccccc2O)c(=O)n(-c2ccccc2)n1C was read as PERK inhibitor inactive, HSF1 inhib inactive, PolyA inhibitor inactive and AHR act inactive.
O=C(c1ccc2c(=O)n(Cc3ccccc3Cl)c(=S)[nH]c2c1)N1CCOCC1 was read as HSF1 inhib inactive, PolyA inhibitor inactive and AHR act inactive.
Screening O=C(CSc1nc2c(sc3ccccc32)c(=O)n1CCc1ccccc1)NCc1ccco1 returned PERK inhibitor inactive, STAT3 activator inactive, Hsp70 act inactive, HSF1 inhib inactive, PolyA inhibitor inactive and AHR act inactive.
`Cc1ccc(-n2ncc3c(SCC(=O)NNC(=O)C(C)C)ncnc32)cc1` gave HSF1 inhib inactive, PolyA inhibitor inactive and AHR act inactive.
For COc1ccc(CN2CCSCC2)c(C)c1C the results were HSF1 inhib inactive and PolyA inhibitor inactive.
Screening O=[N+]([O-])c1ccccc1COc1ccc(Cl)c2cccnc12 returned HSF1 inhib inactive, PolyA inhibitor inactive and AHR act 72.5.
Screening Cc1ccc(/C=C2\OC(=O)c3ccccc32)cc1 returned PERK inhibitor inactive, STAT3 activator 157.0, Hsp70 act inactive, HSF1 inhib inactive, PolyA inhibitor inactive and AHR act inactive.
For CC1CCCN(C(C(=O)Nc2ccc3c(c2)OCCO3)c2ccccc2)C1 (stereo unspecified) the results were PERK inhibitor inactive, STAT3 activator inactive, Hsp70 act inactive, HSF1 inhib inactive, PolyA inhibitor inactive and AHR act inactive.
For O=C(Cc1csc(Nc2nc(=S)[nH]c3ccccc23)n1)NCc1ccccc1Cl the results were PERK inhibitor inactive, STAT3 activator inactive, Hsp70 act inactive, HSF1 inhib inactive, PolyA inhibitor inactive and AHR act inactive.
`CCN(CC)S(=O)(=O)c1ccc(Cl)c(C(=O)OCC(=O)c2c(N)n(C)c(=O)n(C)c2=O)c1` gave PERK inhibitor inactive, HSF1 inhib inactive, PolyA inhibitor inactive and AHR act inactive.
C/C(=N\Nc1ccc(C(=O)O)cc1)c1ccc2c(c1)Nc1ccccc1S2 was read as PERK inhibitor inactive, HSF1 inhib inactive, PolyA inhibitor inactive and AHR act 68.
CSc1ccc(-c2nc3cnccn3c2Nc2ccc3c(c2)OCO3)cc1 was read as PERK inhibitor inactive, STAT3 activator inactive, Hsp70 act inactive, HSF1 inhib inactive, PolyA inhibitor inactive and AHR act 188.4.
For CN(/N=C/C=C/c1ccccc1)c1cc(=O)n(C)c(=O)[nH]1 the results were PERK inhibitor inactive, STAT3 activator inactive, Hsp70 act inactive, HSF1 inhib inactive, PolyA inhibitor inactive and AHR act 70.
Screening CCN(c1ccccc1)S(=O)(=O)c1ccc2c(c1)N(C(C)=O)CCS2 returned HSF1 inhib inactive, PolyA inhibitor inactive and AHR act inactive.
For O=C(CCC1CCCC1)NNC(=O)c1ccccc1O the results were HSF1 inhib inactive, PolyA inhibitor inactive and AHR act inactive.
`NS(=O)(=O)c1ccc(NC(=O)COC(=O)C2(c3ccccc3F)CCCC2)cc1` gave PERK inhibitor inactive, STAT3 activator inactive, Hsp70 act inactive, HSF1 inhib -57.2, PolyA inhibitor inactive and AHR act inactive.
`O=C(NC(=S)N1CCN(c2ccc(Cl)cc2[N+](=O)[O-])CC1)c1cccs1` gave PERK inhibitor inactive, STAT3 activator inactive, Hsp70 act inactive, HSF1 inhib -66, PolyA inhibitor inactive and AHR act inactive.
CC(OC(=O)Cc1c[nH]c2ccccc12)C(=O)Nc1ccccc1[N+](=O)[O-] (stereo unspecified) was read as HSF1 inhib inactive, PolyA inhibitor inactive and AHR act inactive.
`O=C(c1cc(COc2ccc(F)cc2Cl)on1)N1CC[C@@H]2CCCC[C@H]2C1` gave HSF1 inhib inactive and PolyA inhibitor inactive.
Screening COc1cc(OC)cc(C(=O)NC(=S)NCc2ccco2)c1 returned PERK inhibitor inactive, STAT3 activator inactive, Hsp70 act inactive, HSF1 inhib inactive, PolyA inhibitor inactive and AHR act 64.
Screening CC(=O)c1cccc(Nc2nc(-c3ccccc3)cs2)c1 returned PERK inhibitor inactive, STAT3 activator inactive, Hsp70 act inactive, HSF1 inhib inactive, PolyA inhibitor inactive and AHR act 56.
CN1CCN(c2ccc(-c3ccc4ccccc4n3)cc2)CC1 was read as PERK inhibitor inactive, STAT3 activator inactive, Hsp70 act inactive, HSF1 inhib -89.7 and PolyA inhibitor inactive.
Screening O=C(Nc1ccc2c(c1)OCO2)C(c1ccccc1)N1CCCCC1 (stereo unspecified) returned HSF1 inhib inactive, PolyA inhibitor inactive and AHR act 59.5.
For Cc1cc(C)cc(N(CCC#N)C(=O)COC(=O)C2CCN(c3ccc(C(F)(F)F)cn3)CC2)c1 the results were HSF1 inhib inactive, PolyA inhibitor inactive and AHR act inactive.
`CCOc1ccc(-c2nc(C#N)c(NCc3ccc4c(c3)OCO4)o2)cc1` gave PERK inhibitor inactive, STAT3 activator inactive, Hsp70 act inactive, HSF1 inhib inactive, PolyA inhibitor inactive and AHR act 56.5.
Screening CCOc1ccc(OCCSc2nc3ccccc3o2)cc1 returned PERK inhibitor inactive, STAT3 activator inactive, Hsp70 act inactive, HSF1 inhib inactive, PolyA inhibitor inactive and AHR act inactive.
Nc1[nH]n2c(=O)c3c(nc2c1N=Nc1ccc(Cl)cc1)CCCC3 was read as PERK inhibitor inactive, STAT3 activator inactive, Hsp70 act inactive, HSF1 inhib inactive, PolyA inhibitor inactive and AHR act 57.
`Nc1cccc2nc3ccccc3cc12` gave PERK inhibitor inactive, STAT3 activator 151.5, Hsp70 act inactive, HSF1 inhib inactive, PolyA inhibitor inactive and AHR act inactive.
For COc1ccccc1CNC(=O)CN1C(=O)NC2(CCCc3sccc32)C1=O (stereo unspecified) the results were AHR act inactive.
